Results collected from several papers.
Lines come from different studies, so protocols differ.
Target: Serine/threonine-protein kinase WNK3 (WNK3, Homo sapiens, UniProt Q9BYP7)

SMILES	read-out	mode	technique	concentration	quantity	result
CN(C)C(=O)Cn1cc(-c2nc([C@@](C)(c3ccc(-c4cnc(N)nc4)cc3)C3CC3)no2)cn1	cell-free assay	–	competition with immobilised ligand	1 µM	remaining binding	76%
CNC(=O)c1cc(Oc2ccc(NC(=O)Nc3ccc(Cl)c(C(F)(F)F)c3)cc2)ccn1	enzyme activity	inhibitor	–	0.3 µM	inhibition	-6%
CC(C)(O)c1cncc(-c2nc3ccc(F)cc3n2C2CC2)c1	cell-free assay	–	competition with immobilised ligand	1 µM	remaining binding	100%
CC(C)(C)c1nc2c(s1)c1nc(N)ncc1c1ccc(NS(=O)(=O)c3c(F)cccc3F)c(F)c12	enzyme activity	inhibitor	radiometric	1 µM	remaining activity	91%
O=C(Nc1cnn(-c2csc(C(=O)NC3COC3)c2)c1)Nc1c(F)cccc1Cl	enzyme activity	inhibitor	–	5 µM	remaining activity	91.8%
Cc1cnc(NC2CCOCC2)nc1-n1cnc(C(=O)NC(CN)c2cc(F)cc(Cl)c2)c1 (centres unmarked)	enzyme activity	inhibitor	radiometric	1 µM	remaining activity	103%
Cc1ccc(Nc2nccc(N(C)c3ccc4c(C)n(C)nc4c3)n2)cc1S(N)(=O)=O	enzyme activity	inhibitor	–	0.3 µM	inhibition	-4%
CN1CC(Oc2cnc(C#N)cc2-c2ccn3nc(NC(=O)C4CC4)cc3c2)C1	enzyme activity	inhibitor	–	1 µM	inhibition	-5%
CCCOc1ccc([C@H]2[C@H](C(=O)O)[C@@H](c3ccc4c(c3)OCO4)CN2CC(=O)Nc2c(CC)cccc2CC)cc1	cell-free assay	–	competition with immobilised ligand	1 µM	remaining binding	90%
CC(C)(O)[C@H]1CC[C@H](Nc2ccc3ncc(-c4cccc(C(F)(F)F)c4)n3n2)CC1	enzyme activity	inhibitor	–	1 µM	remaining activity	90.7%
CCN(CC)CCNC(=O)c1c(C)[nH]c(/C=C2\C(=O)Nc3ccc(F)cc32)c1C	enzyme activity	inhibitor	–	0.3 µM	inhibition	-4%
O=C1Nc2ccc(Cl)cc2C1=Cc1cc(Cl)c(O)c(Cl)c1	cell-free assay	–	–	0.5 µM	remaining signal	90.7%
CNCc1ccccc1-c1csc([C@@H](C)Nc2nc(C)nc3cc(OC)c(OC)cc23)c1	cell-free assay	–	competition with immobilised ligand	1 µM	remaining binding	100%
CCCOc1ccc(OC)c(F)c1C(=O)c1ccc(C(=O)N[C@@H]2CNC[C@H]2NC(=O)c2ccc3[nH]ncc3c2)cc1	enzyme activity	inhibitor	–	10 µM	remaining activity	95%
O=C1NC(=O)c2cc(Nc3ccc(F)cc3)c(Nc3ccc(F)cc3)cc21	cell-free assay	–	–	0.5 µM	remaining signal	92.7%
FC(F)(F)c1ccc2c(c1)nc(-c1cccnc1)n2C1CC1	cell-free assay	–	competition with immobilised ligand	1 µM	remaining binding	100%
CCCS(=O)(=O)Nc1ccc(F)c(C(=O)c2c[nH]c3ncc(-c4ccc(Cl)cc4)cc23)c1F	enzyme activity	inhibitor	–	1 µM	inhibition	< 10%
